Data published in ChEMBL document CHEMBL3826940, “Amphipathicity Determines Different Cytotoxic Mechanisms of Lysine- or Arginine-Rich Cationic Hydrophobic Peptides in Cancer Cells” (J Med Chem, 2016).
The source made the active and inactive calls. The rule behind the calls is not given here.

What was measured:
[1] = Hemolytic activity in mouse RBC at 0.39 to 50 uM after 1 hr; assay type: ADME, cell-based; conditions: erythrocyte
How it was run: (§1)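 Heparinized fresh mouse blood: RBCs were washed three times in 0.9% saline and diluted to 4.0 × 10^8 cells/mL. Peptides at various concentrations were incubated with the RBCs 1 h at 37 °C. After centrifugation at 1000 rpm for 10 min, supernatant absorbance was read at 540 nm, with 1% Triton X-100 set as 100% hemolysis.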

A549 [2] = test: Cytotoxicity against human A549 cells assessed as cell viability after 24 hrs by MTT assay; assay type: functional, cell-based
How it was run: (§2)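 MTT viability assay. Cells were seeded at 1 × 10^4 cells/well in complete medium and grown 24 h. Medium was replaced with fresh medium containing peptide over a concentration series and incubated 24 h. MTT (5 mg/mL) was added for 4 h, formazan was dissolved in DMSO, and A490 was read. IC50 was derived from mean ± SD of three independent experiments.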

[3] = Cytotoxicity against human 293T cells assessed as cell viability after 24 hrs by MTT assay; assay type: cell-based, HEK-293T; conditions: for Activity: human, hek-293t; how it was run: as §2
HUVEC [4] = test: Cytotoxicity against HUVEC assessed as cell viability after 24 hrs by MTT assay; assay type: cell-based, Homo sapiens; conditions: for Activity: human, huvec; how it was run: as §2
MCF7 [5] = test: Cytotoxicity against human MCF7 cells assessed as cell viability after 24 hrs by MTT assay; assay type: functional, cell-based; how it was run: as §2
HeLa [6] = test: Cytotoxicity against human HeLa cells assessed as cell viability after 24 hrs by MTT assay; assay type: functional, cell-based; how it was run: as §2
[7] = Cytotoxicity against HLF assessed as cell viability after 24 hrs by MTT assay; set-up: species or system Homo sapiens; conditions: for Activity: human, hlf; how it was run: as §2
HeLa [8] = test: Induction of apoptosis in human HeLa cells assessed as caspase-3 activation at 5 uM after 5 mins by caspase-glo assay; assay type: functional, cell-based
How it was run: (§3)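 Cells in 96-well plates were exposed to 5 μM peptide for 5, 10, 15 or 30 min, or 1, 2, 3 or 4 h. Caspase-Glo 3/7 reagent was added, the plate shaken 30 s and incubated 2 h at room temperature, and luminescence was read.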

HeLa [9] = test: Cytotoxicity against human HeLa cells assessed as lethality at 5 uM after 30 mins by MTT assay; assay type: functional
How it was run: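 HeLa cells were grown in DMEM with 10% FBS and seeded at 1 × 10^4 cells/well, then grown 24 h. Medium was replaced with fresh medium containing 5 μM peptide for 30 min. MTT was added for 4 h and formazan was dissolved in DMSO (10 min, 37 °C). Lethality was read as absorbance at 490 nm.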

MCF7 [10] = test: Selectivity index, ratio of IC50 for HLF to IC50 for human MCF7 cells
HeLa [11] = test: Selectivity index, ratio of IC50 for HLF to IC50 for human HeLa cells
[12] = Induction of reactive oxygen species generation in HLF at 5 uM after 30 mins by DCFH-DA staining-based fluorescence assay; conditions: human, 0.5 h
How it was run: (§4)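 Cells in 96-well plates were loaded with DCFH-DA for 20 min at 37 °C, then treated with or without 5 μM peptide for 30 min. After a PBS wash, DCF fluorescence was read at 485/535 nm and expressed as fold change versus untreated cells.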

HeLa [13] = test: Selectivity index, ratio of IC50 for human 293T cells to IC50 for human HeLa cells; assay type: functional
A549 [14] = test: Selectivity index, ratio of IC50 for human 293T cells to IC50 for human A549 cells; assay type: functional
HeLa [15] = test: Cytotoxicity against human HeLa cells assessed as cell mortality at 5 uM after 30 mins by Hoechst 33342/propidium iodide staining-based assay; assay type: functional
How it was run: (§5)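 HeLa cells treated with 5 μM peptide were co-stained with Hoechst 33342 (stains all nuclei) and propidium iodide (stains only membrane-compromised cells). Fluorescence imaging was done at time points up to 30 min.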

A549 [16] = test: Selectivity index, ratio of IC50 for HLF to IC50 for human A549 cells
HeLa [17] = test: Induction of apoptosis in human HeLa cells assessed as viable cells at 5 uM after 15 mins by annexin V/FITC staining-based flow cytometric method (reference value: 99.8%); assay type: functional; conditions: 0.25 h, read-out: Activity
How it was run: (§6)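 Cells were grown 24 h in 6-well plates, then exposed to 5 μM peptide for 15 min. They were collected, washed twice with PBS, and stained with annexin V-FITC plus PI for 20 min at room temperature in the dark before flow cytometry.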

[18] = Hemolytic activity in mouse RBC after 1 hr; assay type: ADME, cell-based, Erythrocyte; conditions: red blood cells; how it was run: as §1
HeLa [19] = test: Induction of shrinkage of human HeLa cells at 5 uM after 30 mins by microscopic method; assay type: functional, cell-based
How it was run: (§7)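 HeLa cells were co-incubated with 5 μM peptide for 30 min. Morphology was then examined under the microscope.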

MCF7 [20] = test: Induction of reactive oxygen species generation in human MCF7 cells at 5 uM after 30 mins by DCFH-DA staining-based fluorescence assay; assay type: functional, cell-based; how it was run: as §4
HeLa [21] = test: Induction of apoptosis in human HeLa cells assessed as late apoptotic cells at 5 uM after 15 mins by annexin V/FITC staining-based flow cytometric method relative to control; assay type: functional; how it was run: as §6
[22] = Induction of reactive oxygen species generation in human 293T cells at 5 uM after 30 mins by DCFH-DA staining-based fluorescence assay; assay type: cell-based; conditions: hek-293t, 0.5 h; how it was run: as §4
HeLa [23] = test: Cytotoxicity against human HeLa cells assessed as cell mortality at 5 uM after 6 hrs by MTT assay; assay type: functional, cell-based
HeLa [24] = test: Cytotoxicity against human HeLa cells assessed as lethality at 5 uM after 30 mins in presence of caspase-3 inhibitor Ac-DEVD-CHO by MTT assay; assay type: functional
How it was run: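 HeLa cells were seeded at 1 × 10^4 cells/well and grown 24 h. They were pretreated 30 min with 50 μM Ac-DEVD-CHO, then incubated with or without 5 μM peptide for 30 min. Survival was measured by MTT: 4 h with MTT, DMSO solubilisation, absorbance at 490 nm.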

MCF7 [25] = test: Selectivity index, ratio of IC50 for human 293T cells to IC50 for human MCF7 cells; assay type: functional
A549 [26] = test: Selectivity index, ratio of IC50 for HUVEC to IC50 for human A549 cells
HeLa [27] = test: Cytotoxicity against human HeLa cells assessed as lethality at 5 uM at 0 degC after 30 mins by MTT assay; assay type: functional, cell-based
How it was run: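 HeLa cells were incubated with peptide over a range of concentrations at 0 or 37 °C for 30 min. Lethality was then measured by MTT, with A490 read after DMSO solubilization.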

HeLa [28] = test: Induction of morphological changes in human HeLa cells at 5 uM after 30 mins by microscopic method; assay type: functional, cell-based; how it was run: as §7
[29] = Drug uptake in cytoplasm of human HeLa cells at 5 uM after 2 to 30 mins using iridium dye labeled compound by confocal microscopic method; assay type: ADME, cell-based
How it was run: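 Peptides were labelled at the N-terminal His with [Ir(ppy)2(H2O)2]OTf: 200 μM each, mixed 1:1 in PBS, 2 h at 37 °C in the dark. HeLa cells (1 × 10^5 per dish, grown 24 h) were exposed to 5 μM labelled peptide. Live-cell confocal images were taken at 0, 5 and 15 min (excitation 403 nm, emission 500–560 nm).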

MCF7 [30] = test: Selectivity index, ratio of IC50 for HUVEC to IC50 for human MCF7 cells
A549 [31] = test: Induction of reactive oxygen species generation in human A549 cells at 5 uM after 30 mins by DCFH-DA staining-based fluorescence assay; assay type: functional, cell-based; how it was run: as §4
HeLa [32] = test: Induction of apoptosis in human HeLa cells assessed as early apoptotic cells at 5 uM after 15 mins by annexin V/FITC staining-based flow cytometric method (reference value: 0.1%); assay type: functional; how it was run: as §6
HeLa [33] = test: Cytotoxicity against human HeLa cells assessed as cell mortality at 5 uM after 5 mins by Hoechst 33342/propidium iodide staining-based assay; assay type: functional; how it was run: as §5
HeLa [34] = test: Induction of apoptosis in human HeLa cells assessed as caspase-3 cleavage at 5 uM after 5 mins by Western blot method; assay type: functional, cell-based
How it was run: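 HeLa cells (8 × 10^5 per 100 mm dish, grown 24 h) were exposed to 5 μM peptide for 5, 10 or 15 min. Lysates (with 1 mM PMSF) were run on 15% SDS-PAGE and blotted to PVDF. Blots were probed overnight at 4 °C with rabbit monoclonal anti-cleaved caspase-3, then HRP goat anti-rabbit, and detected by ECL with actin as loading control.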

HeLa [35] = test: Selectivity index, ratio of IC50 for HUVEC to IC50 for human HeLa cells
HeLa [36] = test: Cytotoxicity against human HeLa cells assessed as cell mortality at 5 uM after 5 mins by MTT assay; assay type: functional, cell-based
HeLa [37] = test: Induction of apoptosis in human HeLa cells assessed as caspase-3 activation at 5 uM after 1 to 4 hrs by caspase-glo assay; assay type: functional, cell-based; how it was run: as §3
HeLa [38] = test: Induction of reactive oxygen species generation in human HeLa cells at 5 uM after 30 mins by DCFH-DA staining-based fluorescence assay; assay type: functional, cell-based; how it was run: as §4
HeLa [39] = test: Induction of appearance of rounded human HeLa cells at 5 uM after 30 mins by microscopic method; assay type: functional, cell-based; how it was run: as §7
HeLa [40] = test: Induction of apoptosis in human HeLa cells assessed as necrotic cells at 5 uM after 15 mins by annexin V/FITC staining-based flow cytometric method relative to control; assay type: functional; how it was run: as §6
HUVEC [41] = test: Induction of reactive oxygen species generation in HUVEC at 5 uM after 30 mins by DCFH-DA staining-based fluorescence assay; assay type: cell-based; conditions: human, 0.5 h; how it was run: as §4

**Q.** Which Activity [1] does the source give for H-HGGKLLKLLKKLLKLLK-NH2 here?
**A.** The Activity was “Toxic”.

**Q.** And the Activity (A549 [2])?
**A.** The Activity was “Active”.

**Q.** What about the Activity [3] of the same compound?
**A.** Its Activity is “Toxic”.

**Q.** And the Activity (HUVEC [4])?
**A.** The Activity was “Toxic”.

**Q.** And the Activity (MCF7 [5])?
**A.** Its Activity is “Active”.

**Q.** What about the IC50 (HeLa [6]) of the same compound?
**A.** Its IC50 is 3.3 µM.

**Q.** What about the Activity [7] of the same compound?
**A.** The Activity was “Toxic”.

**Q.** For H-HGGKLLKLLKLKKLLKL-NH2, which Activity [1] is on record?
**A.** Its Activity is “Non-toxic”.

**Q.** What about the Activity (A549 [2]) of the same compound?
**A.** The Activity was “inactive”.

**Q.** And the Activity [3]?
**A.** Its Activity is “Non-toxic”.

**Q.** And the Activity (HUVEC [4])?
**A.** The Activity was “Non-toxic”.

**Q.** What about the Activity (MCF7 [5]) of the same compound?
**A.** The Activity was “inactive”.

**Q.** What about the IC50 (HeLa [6]) of the same compound?
**A.** Its IC50 is 34.5 µM.

**Q.** And the Activity [7]?
**A.** Its Activity is “Non-toxic”.

**Q.** What does the source list for `CC(C)C[C@H](NC(=O)[C@H](CCCNC(=N)N)NC(=O)[C@H](CC(C)C)NC(=O)[C@H](CC(C)C)NC(=O)[C@H](CCCNC(=N)N)NC(=O)[C@H](CCCNC(=N)N)NC(=O)[C@H](CC(C)C)NC(=O)[C@H](CCCNC(=N)N)NC(=O)[C@H](CC(C)C)NC(=O)[C@H](CC(C)C)NC(=O)[C@H](CCCNC(=N)N)NC(=O)[C@H](CC(C)C)NC(=O)[C@H](CC(C)C)NC(=O)[C@H](CCCNC(=N)N)NC(=O)CNC(=O)CNC(=O)[C@@H](N)Cc1cnc[nH]1)C(N)=O`?
**A.** Activity (HeLa [8]): Active; Activity (HeLa [9]): 56%; Ratio IC50 (MCF7 [10]): 4; IC50 (A549 [2]; A549, 24 h): 4.8 µM; Ratio IC50 (HeLa [11]): 4; Activity [12]: Non-toxic; Ratio IC50 (HeLa [13]): 4; Ratio IC50 (A549 [14]): 4; Activity (HeLa [15]): Active; Ratio IC50 (A549 [16]): 4; viability at 5 µM (HeLa [17]): 46.3%; HC50 at 1 h [18]: > 200 µM; Activity (HeLa [19]): Active; Activity (MCF7 [20]): Active; IC50 ([3]; Homo sapiens, HEK-293T): 41.6 µM; Activity (HeLa [21]): 7.7%; IC50 (HUVEC [4]; Homo sapiens, HUVEC): 19 µM; Activity [22]: Non-toxic; Activity (HeLa [23]): Active; Activity (HeLa [24]): 20%; IC50 (MCF7 [5]; MCF7, 24 h): 4.5 µM; Ratio IC50 (MCF7 [25]): 4; Ratio IC50 (A549 [26]): 4; Activity (HeLa [27]): inactive; IC50 (HeLa [6]): 4.2 µM; Activity (HeLa [28]): inactive; Drug uptake [29]: Active; Ratio IC50 (MCF7 [30]): 4; Activity (A549 [31]): Active; Activity (HeLa [32]): 45.9%; Activity (HeLa [33]): inactive; Activity (HeLa [34]): Active; Ratio IC50 (HeLa [35]): 4; IC50 ([7]; Homo sapiens, HLF): 21.4 µM; Activity (HeLa [36]): inactive; Activity (HeLa [37]): inactive; Activity (HeLa [38]): Active; Activity (HeLa [39]): Active; Activity (HeLa [40]): 0.1%; Activity (HUVEC [41]): Non-toxic
